According to BindingDB's records for doi:10.1021/jm970460b (University of Wisconsin-Milwaukee, 1998):

Target: Gamma-aminobutyric acid receptor subunit alpha-6/beta-3/gamma-2 (Homo sapiens, UniProt Q16445+P18507+P28472)
Experiment: Binding affinity measured using LtK- cell membranes expressing Gamma-aminobutyric acid A receptor alpha-6-beta-3-gamma-2
Summary of the method: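 Cells scraped, resuspended in 10 mM KH2PO4/100 mM KCl, pH 7.4. Incubation 1 h at 4 °C to equilibrium, filtration, scintillation counting. Ki from iterative least-squares fit, mean of two determinations.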

Sequence of Gamma-aminobutyric acid receptor subunit alpha-6/beta-3/gamma-2 (Q16445 whole entry): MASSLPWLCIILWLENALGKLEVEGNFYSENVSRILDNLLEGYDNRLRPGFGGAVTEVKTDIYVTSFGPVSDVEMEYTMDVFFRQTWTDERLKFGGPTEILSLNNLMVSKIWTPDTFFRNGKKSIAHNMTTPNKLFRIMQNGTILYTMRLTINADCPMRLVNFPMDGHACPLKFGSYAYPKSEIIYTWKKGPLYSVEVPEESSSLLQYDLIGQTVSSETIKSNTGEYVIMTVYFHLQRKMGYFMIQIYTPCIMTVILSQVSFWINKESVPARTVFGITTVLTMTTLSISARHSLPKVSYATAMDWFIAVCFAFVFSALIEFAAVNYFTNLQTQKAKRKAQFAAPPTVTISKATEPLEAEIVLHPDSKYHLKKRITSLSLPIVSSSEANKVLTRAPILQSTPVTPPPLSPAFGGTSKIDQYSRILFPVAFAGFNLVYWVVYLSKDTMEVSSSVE
Sequence of Gamma-aminobutyric acid receptor subunit alpha-6/beta-3/gamma-2 (P18507 as listed by the source): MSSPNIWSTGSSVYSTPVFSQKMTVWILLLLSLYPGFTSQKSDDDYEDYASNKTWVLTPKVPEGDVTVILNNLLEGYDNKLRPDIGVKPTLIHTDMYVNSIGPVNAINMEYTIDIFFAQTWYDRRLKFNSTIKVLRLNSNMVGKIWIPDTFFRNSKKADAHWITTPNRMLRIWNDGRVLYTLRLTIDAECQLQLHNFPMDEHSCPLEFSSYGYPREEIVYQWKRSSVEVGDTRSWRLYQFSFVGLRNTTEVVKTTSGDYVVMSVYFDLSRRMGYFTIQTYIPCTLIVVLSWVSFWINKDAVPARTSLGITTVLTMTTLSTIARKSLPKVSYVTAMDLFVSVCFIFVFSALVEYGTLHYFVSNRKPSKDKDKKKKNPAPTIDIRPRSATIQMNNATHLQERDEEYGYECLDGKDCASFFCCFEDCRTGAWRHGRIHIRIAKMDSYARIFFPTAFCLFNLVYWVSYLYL
Sequence of Gamma-aminobutyric acid receptor subunit alpha-6/beta-3/gamma-2 (P28472 whole entry): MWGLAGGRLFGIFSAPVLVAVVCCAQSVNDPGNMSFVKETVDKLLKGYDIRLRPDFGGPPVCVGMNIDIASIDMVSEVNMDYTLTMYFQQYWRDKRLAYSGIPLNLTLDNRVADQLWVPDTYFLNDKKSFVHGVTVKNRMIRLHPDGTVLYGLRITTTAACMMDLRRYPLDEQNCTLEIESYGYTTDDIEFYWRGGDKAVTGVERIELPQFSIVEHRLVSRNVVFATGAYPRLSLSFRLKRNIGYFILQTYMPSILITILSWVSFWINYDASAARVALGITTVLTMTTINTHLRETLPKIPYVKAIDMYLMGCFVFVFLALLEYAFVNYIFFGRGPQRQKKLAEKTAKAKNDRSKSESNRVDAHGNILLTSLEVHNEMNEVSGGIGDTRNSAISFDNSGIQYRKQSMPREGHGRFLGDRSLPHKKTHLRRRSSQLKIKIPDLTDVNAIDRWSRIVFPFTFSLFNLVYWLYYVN

Ki: > 1000 nM
SMILES: CCOC(=O)c1[nH]cc2nc3ccc(OCc4ccccc4)cc3c-2c1COC [6-Benzyloxy-4-methoxymethyl-9H-beta-carboline-3-carboxylic acid ethyl ester]
